Source: ChEMBL document CHEMBL1129956, “4-substituted-3-phenylquinolin-2(1H)-ones: acidic and nonacidic glycine site N-methyl-D-aspartate antagonists with in vivo activity” (J Med Chem, 1997)
Activity calls are given as the source filed them. The rule behind the calls is not given here.

How the values were obtained:
[1] = target: Glutamate receptor ionotropic, NMDA 1 (Rattus norvegicus) (UniProt P35439); test: (§1) Evaluated to antagonize NMDA responses in a rat cortical slice preparations; type: functional
Procedure, shortened: (§2)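 Rat cortical slice preparation; antagonist-induced rightward shift of the NMDA concentration–response curve used to calculate apparent Kb; values are the means of three determinations.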

Mus musculus [2] = test: Compound was evaluated in vivo for their ability to protect against audiogenic seizure in DBA/2 mice when dosed ip 30 min prior to noise stimulation; type: functional
Procedure, shortened: (§3)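 DBA/2 mice given compound intraperitoneally 30 min before noise stimulation, with protection from audiogenic seizure scored. Results are reported as an ED50 (mg/kg) or as number of mice protected per number tested at a single dose.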

[3] = target: Glutamate receptor ionotropic, NMDA 1 (Rattus norvegicus, UniProt P35439); test: In vitro ability to displace [3H]L-689,560 binding to glycine site on the N-methyl-D-aspartate (NMDA) glutamate receptor 1 from rat cortical membranes
Procedure, shortened: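 Glycine-site antagonist [3H]L-689,560 displaced from rat cortex/hippocampus membranes. IC50 (concentration inhibiting 50% of specific binding) taken from 5-point inhibition curves as the geometric mean of at least three experiments. A compound giving under 50% inhibition at 100 μM in two experiments is reported as >100 μM.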

[4] = target: Glutamate NMDA receptor (Rattus norvegicus) (UniProt P35439+Q00959+Q00960+Q00961+Q62645+Q8VHN2+Q9R1M7); test: as §1; type: functional; procedure, shortened: as §2
Mus musculus [5] = test: compound was evaluated in vivo for their ability to protect against audiogenic seizure in DBA/2 mice when dosed ip 30 min prior to noise stimulation and it is evaluated as ED50 value; type: functional; procedure, shortened: as §3
Mus musculus [6] = test: Compound was evaluated in vivo for their ability to protect against audiogenic seizure in DBA/2 mice when administered 20 mg/kg ip 30 min prior to noise stimulation out of 8 mice tested; type: functional; conditions: route intraperitoneal; procedure, shortened: as §3
[7] = target: Glutamate receptor ionotropic, NMDA 1 (Rattus norvegicus) (UniProt P35439); test: In vitro ability to displace [3H]L-689,560 binding to glycine site on the N-methyl-D-aspartate glutamate receptor 1 from rat cortical membranes at […]
Mus musculus [8] = test: compound was evaluated in vivo for their ability to protect against audiogenic seizure in DBA/2 mice when administered 20 mg/kg ip 30 min prior to noise stimulation out of 8 mice tested; type: functional; conditions: route intraperitoneal; procedure, shortened: as §3
Mus musculus [9] = test: Evaluated in vivo for their ability to protect against audiogenic seizure in DBA/2 mice when administered 20 mg/kg ip 30 min prior to noise stimulation out of 8 mice tested; conditions: route intraperitoneal
Mus musculus [10] = test: Evaluated in vivo for their ability to protect against audiogenic seizure in DBA/2 mice when administered 100 mg/kg ip 30 min prior to noise stimulation out of 8 mice tested; conditions: route intraperitoneal
[11] = target: Glutamate receptor ionotropic, NMDA 1 (Rattus norvegicus) (UniProt P35439); test: In vitro ability to displace [3H]L-689,560 binding to glycine site on the N-methyl-D-aspartate glutamate receptor 1 from rat cortical membranes at 10 uM
Mus musculus [12] = test: compound was evaluated in vivo for their ability to protect against audiogenic seizure in DBA/2 mice when administered 100 mg/kg ip 30 min prior to noise stimulation out of 8 mice tested; type: functional; conditions: route intraperitoneal; procedure, shortened: as §3
Mus musculus [13] = test: compound was evaluated in vivo for their ability to protect against audiogenic seizure in DBA/2 mice when administered 50 mg/kg ip 30 min prior to noise stimulation out of 8 mice tested; type: functional; conditions: route intraperitoneal; procedure, shortened: as §3
Mus musculus [14] = test: compound was evaluated in vivo for their ability to protect against audiogenic seizure in DBA/2 mice when administered 10 mg/kg ip 30 min prior to noise stimulation out of 8 mice tested; type: functional; conditions: route intraperitoneal; procedure, shortened: as §3
Mus musculus [15] = test: Compound was evaluated in vivo for their ability to protect against audiogenic seizure in DBA/2 mice when dosed ip 30 min prior to noise stimulation and it is evaluated as ED50 value; type: functional; procedure, shortened: as §3
Mus musculus [16] = test: In vivo ability to protect against audiogenic seizure in DBA/2 mice when administered 20 mg/kg ip 30 min prior to noise stimulation out of 8 mice tested; type: functional, organism-based; set-up: dose 20 mg/kg; procedure, shortened: as §3
Mus musculus [17] = test: Compound was evaluated in vivo for their ability to protect against audiogenic seizure in DBA/2 mice when administered 20 mg/kg ip 30 min prior to noise stimulation out of 8 mice tested; conditions: route intraperitoneal
Mus musculus [18] = test: compound was evaluated in vivo for their ability to protect against audiogenic seizure in DBA/2 mice when administered 20 mg/kg ip 30 min prior to noise stimulation (expressed as no of mice protected/tested); 1/8; type: functional, organism-based; set-up: dose 20 mg/kg; procedure, shortened: as §3

| SMILES | IC50 [3] | Kb [4] | further results |
| --- | --- | --- | --- |
| N#CCOc1c(-c2ccccc2)c(O)nc2cc(Cl)ccc12 | 320 nM |  | Kb [1]: 4700 nM; ED50 (Mus musculus [2]): 16.3 mg/kg |
| CN(C)C(=O)COc1c(-c2ccccc2)c(O)nc2cc(Cl)ccc12 | 11600 nM |  |  |
| O=c1[nH]c2cc(Cl)ccc2cc1-c1ccccc1 | > 100000 nM |  |  |
| O=c1[nH]c2cc(Cl)ccc2c(O)c1-c1ccccc1 |  | 880 nM | ED50 (Mus musculus [5]): 4.5 mg/kg |
| NC(=O)COc1c(-c2ccccc2)c(O)nc2cc(Cl)ccc12 |  |  | Kb [1]: 3100 nM; No. of mice protected (Mus musculus [6]): 0 |
| COC(=O)c1c(-c2ccccc2)c(O)nc2cc(Cl)ccc12 |  |  | inhibition [7]: 69% |
| COC(=O)CCc1c(-c2ccccc2)c(O)nc2cc(Cl)ccc12 | 500 nM | 4600 nM | No. of mice protected (Mus musculus [8]): 0 |
| O=C(O)c1c(-c2ccccc2)c(O)nc2cc(Cl)ccc12 |  |  | Kb [1]: 1300 nM; No. of mice protected (Mus musculus [6]): 1 |
| O=C(Cc1ccccc1)Nc1c(-c2ccccc2)c(O)nc2cc(Cl)ccc12 | > 100000 nM |  |  |
| O=C(O)C(=O)Nc1c(-c2ccccc2)c(=O)[nH]c2cc(Cl)ccc12 | 580 nM |  |  |
| Oc1nc2cc(Cl)ccc2c(NCc2ccccc2)c1-c1ccccc1 | 2000 nM | > 3000 nM | No. of mice protected (Mus musculus [9]): 1 |
| Oc1nc2cc(Cl)ccc2c(CCc2nnn[nH]2)c1-c1ccccc1 |  | 1600 nM | No. of mice protected (Mus musculus [10]): 0 |
| CN(C)CCNC(=O)Cc1c(-c2ccccc2)c(O)nc2cc(Cl)ccc12 |  |  | inhibition [11]: 29%; No. of mice protected (Mus musculus [9]): 0 |
| NC(=O)CCc1c(-c2ccccc2)c(=O)[nH]c2cc(Cl)ccc12 | 190 nM |  |  |
| CN(C)CCCNc1c(-c2ccccc2)c(O)nc2cc(Cl)ccc12 | 4200 nM |  | No. of mice protected (Mus musculus [12]): 6; No. of mice protected (Mus musculus [13]): 1 |
| CN(C)CCNc1c(-c2ccccc2)c(=O)[nH]c2cc(Cl)ccc12 | 3200 nM |  |  |
| O=C(O)c1c(-c2ccccc2)c(=O)[nH]c2cc(Cl)ccc12 | 900 nM |  |  |
| O=C(O)CCc1c(-c2ccccc2)c(=O)[nH]c2cc(Cl)ccc12 | 170 nM |  |  |
| Oc1nc2cc(Cl)ccc2c(OCc2ccccn2)c1-c1ccccc1 | 2800 nM |  | No. of mice protected (Mus musculus [6]): 1 |
| Cc1noc(CCc2c(-c3ccccc3)c(O)nc3cc(Cl)ccc23)n1 | 3500 nM |  | No. of mice protected (Mus musculus [9]): 4 |

| SMILES | IC50 [3] | Kb [4] | further results |
| --- | --- | --- | --- |
| O=C(O)C(=O)Nc1c(-c2ccccc2)c(O)nc2cc(Cl)ccc12 |  | 4500 nM | No. of mice protected (Mus musculus [9]): 0 |
| COc1c(-c2ccccc2)c(=O)[nH]c2cc(Cl)ccc12 | > 100000 nM |  |  |
| Nc1c(-c2ccccc2)c(O)nc2cc(Cl)ccc12 |  | 10500 nM |  |
| CN(C)CCOc1c(-c2ccccc2)c(O)nc2cc(Cl)ccc12 | 11000 nM |  |  |
| O=C(NCc1ccccc1)c1c(-c2ccccc2)c(=O)[nH]c2cc(Cl)ccc12 | > 100000 nM |  |  |
| CCc1c(-c2ccccc2)c(O)nc2cc(Cl)ccc12 | > 100000 nM |  |  |
| N#CCOc1c(-c2cccc(Oc3ccccc3)c2)c(O)nc2cc(Cl)ccc12 | 1200 nM |  | No. of mice protected (Mus musculus [14]): 1; No. of mice protected (Mus musculus [9]): 8 |
| Nc1c(-c2cccc(Oc3ccccc3)c2)c(O)nc2cc(Cl)ccc12 | 420 nM | 3400 nM | No. of mice protected (Mus musculus [9]): 2 |
| O=c1[nH]c2cc(Cl)ccc2c(NS(=O)(=O)c2ccccc2)c1-c1ccccc1 | 1190 nM |  |  |
| O=C(O)COc1c(-c2cccc(Oc3ccccc3)c2)c(=O)[nH]c2cc(Cl)ccc12 | 24 nM |  |  |
| CS(=O)(=O)Nc1c(-c2ccccc2)c(O)nc2cc(Cl)ccc12 | 270 nM | 2200 nM | No. of mice protected (Mus musculus [9]): 0 |
| O=C(O)Cc1c(-c2ccccc2)c(O)nc2cc(Cl)ccc12 |  | 1400 nM | No. of mice protected at 20 mg/kg (Mus musculus [8]): 0 mg/kg |
| N#CCCc1c(-c2ccccc2)c(O)nc2cc(Cl)ccc12 |  | > 10000 nM | No. of mice protected (Mus musculus [9]): 0 |
| C/C(COc1c(-c2ccccc2)c(O)nc2cc(Cl)ccc12)=N\O | 780 nM |  | ED50 (Mus musculus [15]): 9.4 mg/kg; Kb [1]: 2800 nM |
| COC(=O)Cc1c(-c2ccccc2)c(O)nc2cc(Cl)ccc12 |  | 4000 nM | No. of mice protected (Mus musculus [9]): 1 |
| CC(=O)Nc1c(-c2ccccc2)c(O)nc2cc(Cl)ccc12 | 14700 nM |  | No. of mice protected (Mus musculus [16]): inactive |
| CC(=O)COc1c(-c2ccccc2)c(O)nc2cc(Cl)ccc12 | 1700 nM |  | Kb [1]: 11400 nM; No. of mice protected (Mus musculus [6]): 5 |
| NC(=O)COc1c(-c2ccccc2)c(=O)[nH]c2cc(Cl)ccc12 | 420 nM |  |  |
| N#CCCc1c(-c2ccccc2)c(=O)[nH]c2cc(Cl)ccc12 | 750 nM |  |  |
| O=S(=O)(Nc1c(-c2ccccc2)c(O)nc2cc(Cl)ccc12)c1ccccc1 |  | 2900 nM | No. of mice protected (Mus musculus [9]): 1 |

| SMILES | IC50 [3] | Kb [4] | further results |
| --- | --- | --- | --- |
| CN(C)CCNC(=O)C(=O)Nc1c(-c2ccccc2)c(O)nc2cc(Cl)ccc12 | 25000 nM |  | No. of mice protected (Mus musculus [9]): 2 |
| COC(=O)Cc1c(-c2ccccc2)c(=O)[nH]c2cc(Cl)ccc12 | 1100 nM |  |  |
| NC(=O)CCc1c(-c2ccccc2)c(O)nc2cc(Cl)ccc12 |  | 2900 nM | No. of mice protected (Mus musculus [9]): 1 |
| CN(C)CCNc1c(-c2ccccc2)c(O)nc2cc(Cl)ccc12 |  | 12000 nM | No. of mice protected (Mus musculus [12]): 8; No. of mice protected (Mus musculus [9]): 0 |
| O=C(O)Cc1c(-c2ccccc2)c(=O)[nH]c2cc(Cl)ccc12 | 160 nM |  |  |
| CN(C)c1c(-c2ccccc2)c(=O)[nH]c2cc(Cl)ccc12 | > 100000 nM |  |  |
| O=c1[nH]c2cc(Cl)ccc2c(CCc2nn[nH]n2)c1-c1ccccc1 | 240 nM |  |  |
| O=C(O)COc1c(-c2cccc(Oc3ccccc3)c2)c(O)nc2cc(Cl)ccc12 |  | 560 nM | No. of mice protected (Mus musculus [9]): 0 |
| O=C(O)CC(=O)Nc1c(-c2ccccc2)c(=O)[nH]c2cc(Cl)ccc12 | 1100 nM |  |  |
| O=C(O)COc1c(-c2ccccc2)c(O)nc2cc(Cl)ccc12 | 110 nM | 1250 nM | No. of mice protected (Mus musculus [9]): 3 |
| Nc1c(-c2ccccc2)c(=O)[nH]c2cc(Cl)ccc12 | 6700 nM |  |  |
| CO/N=C(\C)COc1c(-c2ccccc2)c(O)nc2cc(Cl)ccc12 | ~50000 nM |  | No. of mice protected (Mus musculus [17]): 0 |
| O=c1[nH]c2cc(Cl)ccc2c(O)c1-c1cccc(Oc2ccccc2)c1 |  |  | ED50 (Mus musculus [5]): 0.9 mg/kg |
| COC(=O)COc1c(-c2ccccc2)c(O)nc2cc(Cl)ccc12 | 3200 nM | 960 nM | No. of mice protected (Mus musculus [12]): 1 |
| CNc1c(-c2ccccc2)c(=O)[nH]c2cc(Cl)ccc12 | > 100000 nM |  |  |
| Oc1nc2cc(Cl)ccc2c(OCc2ccccc2)c1-c1ccccc1 | ~10000 nM |  |  |
| O=C(O)CC(=O)Nc1c(-c2ccccc2)c(O)nc2cc(Cl)ccc12 |  | 11600 nM | No. of mice protected (Mus musculus [9]): 2 |
| COC(=O)C(=O)Nc1c(-c2ccccc2)c(O)nc2cc(Cl)ccc12 | 2700 nM |  | ED50 (Mus musculus [18]): inactive |
| O=C(O)CCc1c(-c2ccccc2)c(O)nc2cc(Cl)ccc12 |  | 2200 nM | No. of mice protected (Mus musculus [8]): 1 |
